Series [1] in a line: Ability to inhibit the Mitochondrial cytochrome c Oxidase in isolated mitochondrial suspensions from R3230AC rat mammary adenocarcinomas. To be noted: concentration not given here. On the set-up: concentration or dose not given beside the values. In a few lines:
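Mitochondria isolated from subcutaneously transplanted R3230AC tumors in female Fischer 344 rats and stored at -70 °C. They were diluted in sucrose/KCl buffer (pH 7.4) to give a 0.45-0.60/min absorbance change of cytochrome c at 550 nm. Dye (10 μM) was added for 5 min in the dark at room temperature, then mitochondria were pelleted and resuspended. Samples were matched by absorbance (~1.5 OD) and irradiated with 375–800 nm light. The initial inhibition rate was taken over the first 5 min of exposure.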

Series [2] is described as follows: Partition coefficient (logP). The following applies: octanol/water. Format: physicochemical. A digest of the protocol: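 Partitioning measured between n-octanol and water.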

Structures are written as SMILES.

The compound `CC(C)(C)C1=CC(=C/C=C/c2cc(C(C)(C)C)[se+]c(C(C)(C)C)c2)C=C(C(C)(C)C)O1` yielded an inhibition in series [1] of 2.55%.

Turning to `CC(C)(C)C1=CC(=C/C=C/c2cc(C(C)(C)C)[te+]c(C(C)(C)C)c2)C=C(C(C)(C)C)O1`, in series [2], the logP amounted to 2.41. The inhibition in series [1] worked out at 10.9%.

`CC(C)(C)C1=CC(=C/C=C/c2cc(C(C)(C)C)[s+]c(C(C)(C)C)c2)C=C(C(C)(C)C)O1` showed an inhibition in series [1] of 0.03%.

`CC(C)(C)C1=CC(=C/C=C/c2cc(C(C)(C)C)[se+]c(C(C)(C)C)c2)C=C(C(C)(C)C)[Se]1` registered a logP in series [2] of 1.92. This compound also registered an inhibition in series [1] of 4.2%.

In series [2], `CC(C)(C)C1=CC(=C/C=C/c2cc(C(C)(C)C)[o+]c(C(C)(C)C)c2)C=C(C(C)(C)C)O1` displayed a logP of 2.51. Further, the inhibition in series [1] was 0%.

For `CC(C)(C)C1=CC(=C/C=C/c2cc(C(C)(C)C)[se+]c(C(C)(C)C)c2)C=C(C(C)(C)C)S1`, the logP in series [2] stood at 2.39. The inhibition in series [1] turned out to be 4.05%.

As for `CC(C)(C)C1=CC(=C/C=C/c2cc(C(C)(C)C)[te+]c(C(C)(C)C)c2)C=C(C(C)(C)C)[Te]1`, the logP in series [2] was determined as 2.02.

Regarding `CC(C)(C)C1=CC(=C/C=C/c2cc(C(C)(C)C)[s+]c(C(C)(C)C)c2)C=C(C(C)(C)C)S1`, the logP in series [2] came out at 1.97. This compound returned an inhibition in series [1] of 0.045%.

Consider `CC(C)(C)C1=CC(=C/C=C/c2cc(C(C)(C)C)[te+]c(C(C)(C)C)c2)C=C(C(C)(C)C)[Se]1`, for which the logP in series [2] turned out to be 2.41. This compound also displayed an inhibition in series [1] of 3%.

The values above are taken from ChEMBL document CHEMBL1124734, “Chalcogenapyrylium dyes as photochemotherapeutic agents. 2. Tumor uptake, mitochondrial targeting, and singlet-oxygen-induced inhibition of cytochrome c oxidase” (J Med Chem, 1990).
